Common to all, as to type: functional, cell-based
In experiment [1] the target is T1, Toll-like receptor 9 (Mus musculus) (UniProt Q9EQU3).
T1 sequence (whole entry): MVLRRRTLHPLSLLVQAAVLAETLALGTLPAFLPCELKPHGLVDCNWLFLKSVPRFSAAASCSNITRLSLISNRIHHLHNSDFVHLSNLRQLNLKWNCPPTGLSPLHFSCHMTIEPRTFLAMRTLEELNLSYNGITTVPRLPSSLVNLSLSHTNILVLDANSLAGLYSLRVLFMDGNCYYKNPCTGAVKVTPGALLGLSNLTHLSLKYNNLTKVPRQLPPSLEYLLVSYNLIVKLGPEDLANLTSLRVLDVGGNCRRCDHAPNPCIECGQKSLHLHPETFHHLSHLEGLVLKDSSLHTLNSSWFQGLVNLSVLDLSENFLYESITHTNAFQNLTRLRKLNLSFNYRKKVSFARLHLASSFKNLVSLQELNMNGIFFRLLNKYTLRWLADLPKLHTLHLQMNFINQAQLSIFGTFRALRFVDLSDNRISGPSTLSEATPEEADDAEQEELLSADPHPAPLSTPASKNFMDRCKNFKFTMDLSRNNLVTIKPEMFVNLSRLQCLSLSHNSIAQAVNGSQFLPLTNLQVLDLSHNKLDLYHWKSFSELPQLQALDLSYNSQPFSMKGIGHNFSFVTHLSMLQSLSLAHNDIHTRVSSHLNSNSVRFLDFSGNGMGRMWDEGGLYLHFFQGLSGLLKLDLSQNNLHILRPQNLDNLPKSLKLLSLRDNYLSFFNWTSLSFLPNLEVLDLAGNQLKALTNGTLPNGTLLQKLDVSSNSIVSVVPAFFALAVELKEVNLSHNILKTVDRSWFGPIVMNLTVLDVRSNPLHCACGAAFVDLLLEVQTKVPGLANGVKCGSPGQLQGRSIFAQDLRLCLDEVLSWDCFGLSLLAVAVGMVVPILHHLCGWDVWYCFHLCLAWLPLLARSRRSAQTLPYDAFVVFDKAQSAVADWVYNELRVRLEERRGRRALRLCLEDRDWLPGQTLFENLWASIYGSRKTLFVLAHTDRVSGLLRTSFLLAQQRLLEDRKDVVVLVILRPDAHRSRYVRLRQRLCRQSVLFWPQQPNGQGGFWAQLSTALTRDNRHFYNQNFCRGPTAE
Nature of the experiment: Agonist activity at mouse TLR9 expressed in HEK293 cells assessed as activation of NF-kappaB at 10 ug/mL by SEAP reporter gene assay. The method, boiled down:
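HEK293 cells stably expressing mouse TLR9 were transiently transfected with a SEAP reporter for 6 h. Compounds were added at 10 µg/mL for 18 h. SEAP was read with Quanti-Blue substrate and expressed as fold change in NF-κB activity.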

For experiment [2], the target named is T1, Toll-like receptor 9 (Mus musculus). Nature of the experiment: Agonist activity at TLR9 in mouse J774 cells assessed as of NF-kappaB activation. The method, boiled down: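 Murine J774 macrophages grown in DMEM with 10% FBS and plated at 5×10^6 cells/well. Nuclear extracts taken 1 h after agonist addition. NF-κB detected by EMSA on native polyacrylamide gels with autoradiography.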

Experiment [3] has the same target. Nature of the experiment: Antagonist activity at TLR9 in mouse J774 cells assessed as inhibition of 5'-TCTGACRTTCT-X-TCTTRCAGTCT-3'-induced NF-kappaB activation pretreated for 1 hr. The method, boiled down: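 J774 cells at 5×10^6 cells/well were preincubated with antagonist for 1 h. Agonist was then added: TLR9 agonist 1 µg/mL, an RNA-based TLR7/8 agonist, or LPS 100 ng/mL. Antagonist was used at 5–40 µg/mL or at the indicated agonist ratios. Nuclear extracts were taken 1 h after agonist and analysed by EMSA.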

Experiment [4] has the same target. The experiment can be described thus: Antagonist activity at mouse TLR9 expressed in HEK293 cells assessed as inhibition of 5'-CTATCTGACGTTCTCTGT-3'-induced NF-kappaB activation by SEAP reporter gene assay. Put shortly:
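Mouse TLR9-HEK293 cells were transfected with a SEAP reporter for 6 h. They were then stimulated for 18 h with agonist (0.25 or 0.5 µg/mL) plus increasing antagonist concentrations or set agonist:antagonist ratios. Quanti-Blue read-out, reported as % NF-κB activity with agonist alone as 100%.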
(Reporter assays use an easily measured gene product as a stand-in for the process of interest.)

Our source for the Activity values is ChEMBL document CHEMBL1140884, “Oligodeoxyribonucleotide-based antagonists for Toll-like receptors 7 and 9” (2009).

SMILES strings stand for the structures. The source made the active and inactive calls. The calls are words filed in the database; no cut-off is given here.

For the compound `Cc1cn([C@H]2C[C@H](OP(=O)(S)OC[C@H]3O[C@@H](n4ccc(N)nc4=O)C[C@@H]3OP(=O)(S)OC[C@H]3O[C@@H](n4cc(C)c(=O)[nH]c4=O)C[C@@H]3OP(=O)(S)OC[C@H]3O[C@@H](n4cnc5c(=O)[nH]c(N)nc54)C[C@@H]3OP(=O)(S)OC[C@H]3O[C@@H](n4cc(C)c(=O)[nH]c4=O)C[C@@H]3O)[C@@H](COP(=O)(S)O[C@H]3C[C@H](n4ccc(N)nc4=O)O[C@@H]3COP(=O)(S)O[C@H]3C[C@H](n4cc(C)c(=O)[nH]c4=O)O[C@@H]3COP(=O)(S)O[C@H]3C[C@H](n4cc(C)c(=O)[nH]c4=O)O[C@@H]3COP(=O)(S)O[C@H]3C[C@H](n4cnc5c(=O)[nH]c(N)nc54)O[C@@H]3COP(=O)(S)O[C@H]3C[C@H](n4ccc(N)nc4=O)O[C@@H]3COP(=O)(S)O[C@H]3C[C@H](n4cc(C)c(=O)[nH]c4=O)O[C@@H]3COP(=O)(S)O[C@H]3C[C@H](n4cnc5c(=O)[nH]c(N)nc54)O[C@@H]3COP(=O)(S)O[C@H]3C[C@H](n4cc(C)c(=O)[nH]c4=O)O[C@@H]3COP(=O)(S)O[C@H]3C[C@H](n4ccc(N)nc4=O)O[C@@H]3COP(=O)(S)O[C@H]3C[C@H](n4cc(C)c(=O)[nH]c4=O)O[C@@H]3COP(=O)(S)O[C@H]3C[C@H](n4cnc5c(N)ncnc54)O[C@@H]3COP(=O)(S)O[C@H]3C[C@H](n4cc(C)c(=O)[nH]c4=O)O[C@@H]3COP(=O)(S)O[C@@H]3C[C@@H](n4ccc(N)nc4=O)O[C@H]3CO)O2)c(=O)[nH]c1=O` (some centres not stated), the outcome in experiment [1] was Active.
Still for that read-out and setting: the entry for `CO[C@@H]1[C@H](OP(=O)(S)OC[C@H]2O[C@@H](n3ccc(N)nc3=O)C[C@@H]2OP(=O)(S)OC[C@H]2O[C@@H](n3cc(C)c(=O)[nH]c3=O)C[C@@H]2OP(=O)(S)OC[C@H]2O[C@@H](n3ccc(N)nc3=O)C[C@@H]2OP(=O)(S)OC[C@H]2O[C@@H](n3cc(C)c(=O)[nH]c3=O)C[C@@H]2OP(=O)(S)OC[C@H]2O[C@@H](n3cnc4c(=O)[nH]c(N)nc43)C[C@@H]2OP(=O)(S)OC[C@H]2O[C@@H](n3cc(C)c(=O)[nH]c3=O)C[C@@H]2O)[C@@H](COP(=O)(S)O[C@H]2[C@@H](OC)[C@H](n3ccc(=O)[nH]c3=O)O[C@@H]2COP(=O)(S)O[C@H]2C[C@H](n3cnc4c(=O)[nH]c(N)nc43)O[C@@H]2COP(=O)(S)O[C@H]2C[C@H](n3ccc(N)nc3=O)O[C@@H]2COP(=O)(S)O[C@H]2C[C@H](n3cnc4c(N)ncnc43)O[C@@H]2COP(=O)(S)O[C@H]2C[C@H](n3cnc4c(=O)[nH]c(N)nc43)O[C@@H]2COP(=O)(S)O[C@H]2C[C@H](n3cc(C)c(=O)[nH]c3=O)O[C@@H]2COP(=O)(S)O[C@H]2C[C@H](n3ccc(N)nc3=O)O[C@@H]2COP(=O)(S)O[C@H]2C[C@H](n3cc(C)c(=O)[nH]c3=O)O[C@@H]2COP(=O)(S)O[C@H]2C[C@H](n3cnc4c(N)ncnc43)O[C@@H]2COP(=O)(S)O[C@H]2C[C@H](n3cc(C)c(=O)[nH]c3=O)O[C@@H]2COP(=O)(S)O[C@@H]2C[C@@H](n3ccc(N)nc3=O)O[C@H]2CO)O[C@H]1n1ccc(=O)[nH]c1=O` (some centres not stated) is “Active”.
As to `CO[C@@H]1[C@H](OP(=O)(S)OC[C@H]2O[C@@H](n3ccc(N)nc3=O)C[C@@H]2OP(=O)(S)OC[C@H]2O[C@@H](n3ccc(N)nc3=O)C[C@@H]2OP(=O)(S)OC[C@H]2O[C@@H](n3cc(C)c(=O)[nH]c3=O)C[C@@H]2OP(=O)(S)OC[C@H]2O[C@@H](n3cc(C)c(=O)[nH]c3=O)C[C@@H]2OP(=O)(S)OC[C@H]2O[C@@H](n3ccc(N)nc3=O)C[C@@H]2OP(=O)(S)OC[C@H]2O[C@@H](n3cc(C)c(=O)[nH]c3=O)C[C@@H]2OP(=O)(S)OC[C@H]2O[C@@H](n3ccc(N)nc3=O)C[C@@H]2OP(=O)(S)OC[C@H]2O[C@@H](n3cc(C)c(=O)[nH]c3=O)C[C@@H]2OP(=O)(S)OC[C@H]2O[C@@H](n3cnc4c(=O)[nH]c(N)nc43)C[C@@H]2OP(=O)(S)OC[C@H]2O[C@@H](n3cc(C)c(=O)[nH]c3=O)C[C@@H]2O)[C@@H](COP(=O)(S)O[C@H]2[C@@H](OC)[C@H](n3cnc4c(=O)[nH]c(N)nc43)O[C@@H]2COP(=O)(S)O[C@H]2C[C@H](n3cc(C)c(=O)[nH]c3=O)O[C@@H]2COP(=O)(S)O[C@H]2C[C@H](n3ccc(N)nc3=O)O[C@@H]2COP(=O)(S)O[C@H]2C[C@H](n3cc(C)c(=O)[nH]c3=O)O[C@@H]2COP(=O)(S)O[C@H]2C[C@H](n3cnc4c(N)ncnc43)O[C@@H]2COP(=O)(S)O[C@H]2C[C@H](n3cc(C)c(=O)[nH]c3=O)O[C@@H]2COP(=O)(S)O[C@@H]2C[C@@H](n3ccc(N)nc3=O)O[C@H]2CO)O[C@H]1n1cnc2c(N)ncnc21` (some centres not stated), the result in experiment [1], in experiment [2] and in experiment [3] was inactive.
In the case of `Cc1cn([C@@H]2O[C@H](COP(=O)(S)O[C@H]3C[C@H](n4ccc(N)nc4=O)O[C@@H]3COP(=O)(S)O[C@H]3C[C@H](n4cc(C)c(=O)[nH]c4=O)O[C@@H]3COP(=O)(S)O[C@H]3C[C@H](n4ccc(N)nc4=O)O[C@@H]3COP(=O)(S)O[C@H]3C[C@H](n4cc(C)c(=O)[nH]c4=O)O[C@@H]3COP(=O)(S)O[C@H]3C[C@H](n4cc(C)c(=O)[nH]c4=O)O[C@@H]3COP(=O)(S)O[C@H]3C[C@H](n4cnc5c(=O)[nH]c(N)nc54)O[C@@H]3COP(=O)(S)O[C@H]3C[C@H](n4ccc(N)nc4=O)O[C@@H]3COP(=O)(S)O[C@H]3C[C@H](n4cnc5c(N)ncnc54)O[C@@H]3COP(=O)(S)O[C@H]3C[C@H](n4cnc5c(=O)[nH]c(N)nc54)O[C@@H]3COP(=O)(S)O[C@H]3C[C@H](n4cc(C)c(=O)[nH]c4=O)O[C@@H]3COP(=O)(S)O[C@H]3C[C@H](n4ccc(N)nc4=O)O[C@@H]3COP(=O)(S)O[C@H]3C[C@H](n4cc(C)c(=O)[nH]c4=O)O[C@@H]3COP(=O)(S)O[C@H]3C[C@H](n4cnc5c(N)ncnc54)O[C@@H]3COP(=O)(S)O[C@H]3C[C@H](n4cc(C)c(=O)[nH]c4=O)O[C@@H]3COP(=O)(S)O[C@@H]3C[C@@H](n4ccc(N)nc4=O)O[C@H]3CO)[C@@H](OP(=O)(S)OC[C@H]3O[C@@H](n4cnc5c(=O)[nH]c(N)nc54)C[C@@H]3OP(=O)(S)OC[C@H]3O[C@@H](n4cc(C)c(=O)[nH]c4=O)C[C@@H]3O)[C@H]2O)c(=O)[nH]c1=O` (some centres not stated), in experiment [1], the outcome was Active. In experiment [4], the result was inactive.
